Data published in ChEMBL document CHEMBL1641513, “Synthesis of sugars embodying conjugated carbonyl systems and related triazole derivatives from carboxymethyl glycoside lactones. Evaluation of their antimicrobial activity and toxicity” (Bioorg Med Chem, 2011).
Values after ≈ are worked out from the molar mass of the structure shown. Values joined by “and” are separate entries in the source; they are usually repeats but may differ in a detail not shown here. Identical values can stand only once.

Columns and labels:
[1] = Cytotoxicity against […] HII4E cells after 48 hrs by MTT assay; type: cell-based
How it was run: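 Adherent […] hepatoma cells attached 24 h in 96-well plates, then exposed to compound 24 h. H2O2 positive control, DMSO negative control. At 48 h of culture, MTT added (0.5 mg/mL final) for 3 h. Cells washed, formazan dissolved in DMSO with 20 min shaking at room temperature. Absorbance read at 550 nm, 620 nm reference.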

[2] = Antifungal activity against Penicillium aurantiogriseum ATCC 16025 after 24 to 48 hrs by paper disk diffusion assay; type: functional
How it was run: (§1)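 Fungal disk diffusion per CLSI. Overnight cultures spread on potato dextrose agar. 6.4 mm paper disks each loaded with 300 μg substance in 15 μL DMSO. Actidione and amphotericin B positive controls, DMSO negative control. Incubated 25 °C for 24–48 h. Inhibition-zone diameter averaged over two replicates, scored by diameter ranges.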

[3] = test system: Aspergillus niger; assay: Antifungal activity against Aspergillus niger ATCC 16404 after 24 to 48 hrs by paper disk diffusion assay; type: functional; how it was run: as §1
[4] = test system: Salmonella enteritidis; assay: Antibacterial activity against Salmonella enteritidis ATCC 13076 after 24 hrs by paper disk diffusion assay; type: functional, Salmonella enterica subsp. enterica serovar Enteritidis
How it was run: (§2)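 Disk diffusion per CLSI. Overnight bacterial cultures spread on nutrient agar. 6.4 mm paper disks each loaded with 300 μg substance in 15 μL DMSO. Chloramphenicol positive control, DMSO negative control. Incubated 37 °C, 24 h. Nearest inhibition-zone diameter measured, averaged over two replicates. Scored –(<12 mm) to +++++ (≥26 mm).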

[5] = test system: Enterococcus faecalis; assay: Antibacterial activity against Enterococcus faecalis ATCC 7080 after 24 hrs by paper disk diffusion assay; type: functional; how it was run: as §2
[6] = test system: Listeria monocytogenes; assay: Antibacterial activity against Listeria monocytogenes ATCC 19115 after 24 hrs by paper disk diffusion assay; type: functional
How it was run: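 Disk diffusion per CLSI, overnight culture spread on tryptone soya agar. 6.4 mm paper disks each loaded with 300 μg substance in 15 μL DMSO. Chloramphenicol positive control, DMSO negative control. Incubated 37 °C, 24 h. Inhibition-zone diameter measured, averaged over two replicates, and scored by diameter ranges.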

[7] = test system: Staphylococcus aureus; assay: Antibacterial activity against Staphylococcus aureus ATCC 6538 after 24 hrs by paper disk diffusion assay; type: functional; how it was run: as §2
[8] = test system: Bacillus cereus; assay: Antibacterial activity against Bacillus cereus ATCC 11778 after 24 hrs by paper disk diffusion assay; type: functional; how it was run: as §2
[9] = test system: Bacillus subtilis; assay: Antibacterial activity against Bacillus subtilis ATCC 6633 after 24 hrs by paper disk diffusion assay; type: functional; how it was run: as §2

O=C(CO[C@H]1O[C@H](CO)[C@H](O)[C@H](O)[C@H]1O)NCc1cn(Cc2ccccc2)nn1
IC50 [1]: 617 µg/mL (≈ 1510 µM)

CC(=O)OC[C@@H]1C=C(OC(C)=O)C(=O)[C@@H](OCC(=O)NCc2cn(Cc3ccccc3)nn2)O1
IC50 [1]: 10300 µg/mL (≈ 21800 µM)

C[S+](C)[O-] [DIMETHYL SULFOXIDE]
IC50 [1]: 199 µg/mL (≈ 2550 µM)

C[C@@H]1C[C@@H]([C@H](O)CC2CC(=O)NC(=O)C2)C(=O)[C@@H](C)C1 [CYCLOHEXIMIDE]
inhibition zone (IZ) [2]: > 26 mm and 26 mm
diameter of the inhibition zone (DIZ) [3]: 43 mm
inhibition zone (IZ) [3]: >=26 mm

CC(=O)OC[C@H]1O[C@@H](OCC(=O)NCc2cn(Cc3ccccc3)nn2)[C@H](O)[C@@H](OC(C)=O)[C@@H]1OC(C)=O
IC50 [1]: 505 µg/mL (≈ 945 µM)

C=CCCCCn1cc(CNC(=O)CO[C@H]2O[C@H](COC(C)=O)[C@H](OC(C)=O)[C@H](OC(C)=O)[C@H]2O)nn1
IC50 [1]: 63 µg/mL (≈ 120 µM)

C#CCNC(=O)CO[C@H]1O[C@H](COC(C)=O)C=C(OC(C)=O)C1=O
IC50 [1]: 282 µg/mL (≈ 831 µM)

CC(=O)OC[C@@H]1C=C(OC(C)=O)C(=O)[C@@H](OCC(=O)NCc2ccccc2)O1
IC50 [1]: 163 µg/mL (≈ 416 µM)

C[C@@H]1[C@H](O)[C@@H](C)/C=C/C=C/C=C/C=C/C=C/C=C/C=C/[C@H](O[C@@H]2O[C@H](C)[C@@H](O)[C@H](N)[C@@H]2O)C[C@@H]2O[C@](O)(C[C@@H](O)C[C@@H](O)[C@H](O)CC[C@@H](O)C[C@@H](O)CC(=O)O[C@H]1C)C[C@H](O)[C@H]2C(=O)O [AMPHOTERICIN B]
inhibition zone (IZ) [2]: > 26 mm and 26 mm
diameter of the inhibition zone (DIZ) [3]: 22 mm
inhibition zone (IZ) [3]: 22 mm

C=CCCCCn1cc(CN(CC=C)C(=O)CO[C@H]2O[C@H](COCC=C)[C@H](OCC=C)[C@H](O)[C@H]2OCC=C)nn1
IC50 [1]: 1190 µg/mL (≈ 2120 µM)

CCOC(=O)/C=C1\C(OC(C)=O)=C[C@@H](COC(C)=O)O[C@@H]1OCC(=O)NCc1ccccc1
inhibition zone (IZ) [2]: 12 mm
IC50 [1]: 128 µg/mL (≈ 277 µM)
diameter of the inhibition zone (DIZ) [4]: <12 mm
diameter of the inhibition zone (DIZ) [5]: 24 mm
inhibition zone (IZ) [5]: 24 mm
diameter of the inhibition zone (DIZ) [6]: <12 mm
diameter of the inhibition zone (DIZ) [7]: <12 mm
diameter of the inhibition zone (DIZ) [8]: <12 mm
diameter of the inhibition zone (DIZ) [9]: <12 mm
diameter of the inhibition zone (DIZ) [3]: <12 mm

C=CCCCCn1cc(CNC(=O)CO[C@H]2O[C@H](CO)[C@H](O)[C@H](O)[C@H]2O)nn1
IC50 [1]: 394 µg/mL (≈ 984 µM)

O=C(N[C@H](CO)[C@H](O)c1ccc([N+](=O)[O-])cc1)C(Cl)Cl [CHLORAMPHENICOL]
diameter of the inhibition zone (DIZ) [4]: 41 mm
inhibition zone (IZ) [4]: >=26 mm
diameter of the inhibition zone (DIZ) [5]: 37 mm
inhibition zone (IZ) [5]: >=26 mm
diameter of the inhibition zone (DIZ) [6]: 33 mm
inhibition zone (IZ) [6]: >=26 mm
diameter of the inhibition zone (DIZ) [7]: 36 mm
inhibition zone (IZ) [7]: >=26 mm
diameter of the inhibition zone (DIZ) [8]: 31 mm
inhibition zone (IZ) [8]: >=26 mm
diameter of the inhibition zone (DIZ) [9]: 40 mm
inhibition zone (IZ) [9]: >=26 mm

C=CCNC(=O)CO[C@H]1O[C@H](COC(C)=O)C=C(OC(C)=O)/C1=C\C(=O)OCC
IC50 [1]: 352 µg/mL (≈ 856 µM)

O=C(CO[C@@H]1O[C@H](CO)[C@@H](O)[C@H](O)[C@H]1O)NCc1cn(Cc2ccccc2)nn1
IC50 [1]: 426 µg/mL (≈ 1040 µM)

OO [HYDROGEN PEROXIDE]
IC50 [1]: 2 µg/mL (≈ 58.8 µM)

CC(=O)OC[C@H]1O[C@H](OCC(=O)NCc2cn(Cc3ccccc3)nn2)[C@H](O)[C@@H](OC(C)=O)[C@@H]1OC(C)=O
IC50 [1]: 69 µg/mL (≈ 129 µM)

CCCCCCCCCCCCNC(=O)CO[C@H]1O[C@H](COC(C)=O)C=C(OC(C)=O)/C1=C\C(=O)OCC
inhibition zone (IZ) [2]: 12 mm
IC50 [1]: 76 µg/mL (≈ 141 µM)
diameter of the inhibition zone (DIZ) [4]: <12 mm
diameter of the inhibition zone (DIZ) [5]: 22 mm
inhibition zone (IZ) [5]: 22 mm
diameter of the inhibition zone (DIZ) [6]: <12 mm
diameter of the inhibition zone (DIZ) [7]: 20 mm
inhibition zone (IZ) [7]: 20 mm
diameter of the inhibition zone (DIZ) [8]: <12 mm
diameter of the inhibition zone (DIZ) [9]: 12 mm
inhibition zone (IZ) [9]: 12 mm
diameter of the inhibition zone (DIZ) [3]: <12 mm

O=C(CO[C@H]1O[C@H](CO)[C@@H](O)[C@H](O)[C@H]1O)NCc1cn(Cc2ccccc2)nn1
IC50 [1]: 193 µg/mL (≈ 473 µM)

CCOC(=O)/C=C1\C(OC(C)=O)=C[C@@H](COC(C)=O)O[C@@H]1OCC(=O)NCc1cn(Cc2ccccc2)nn1
IC50 [1]: 12000 µg/mL (≈ 22100 µM)

C#CCNC(=O)CO[C@H]1O[C@H](COC(C)=O)C=C(OC(C)=O)/C1=C\C(=O)OCC
inhibition zone (IZ) [2]: < 12 mm
IC50 [1]: 257 µg/mL (≈ 628 µM)
diameter of the inhibition zone (DIZ) [4]: <12 mm
diameter of the inhibition zone (DIZ) [5]: 24 mm
inhibition zone (IZ) [5]: 24 mm
diameter of the inhibition zone (DIZ) [6]: <12 mm
diameter of the inhibition zone (DIZ) [7]: <12 mm
diameter of the inhibition zone (DIZ) [8]: <12 mm
diameter of the inhibition zone (DIZ) [9]: <12 mm
diameter of the inhibition zone (DIZ) [3]: <12 mm

CCCCCCCCCCCCNC(=O)CO[C@@H]1O[C@H](COC(C)=O)C=C(OC(C)=O)C1=O
inhibition zone (IZ) [2]: > 26 mm and 33 mm
IC50 [1]: 45 µg/mL (≈ 95.8 µM)
diameter of the inhibition zone (DIZ) [4]: 14 mm
inhibition zone (IZ) [4]: 14 mm
diameter of the inhibition zone (DIZ) [5]: <12 mm
diameter of the inhibition zone (DIZ) [6]: 14 mm
inhibition zone (IZ) [6]: 14 mm
diameter of the inhibition zone (DIZ) [7]: 13 mm
inhibition zone (IZ) [7]: 13 mm
diameter of the inhibition zone (DIZ) [8]: 16 mm
inhibition zone (IZ) [8]: 14 mm
diameter of the inhibition zone (DIZ) [9]: 21 mm
inhibition zone (IZ) [9]: 18 mm
diameter of the inhibition zone (DIZ) [3]: 40 mm
inhibition zone (IZ) [3]: >=26 mm

CCCCCCCCCCCCNC(=O)CO[C@H]1O[C@H](COC(C)=O)C=C(OC(C)=O)C1=O
inhibition zone (IZ) [2]: > 26 mm and 30 mm
IC50 [1]: 136 µg/mL (≈ 290 µM)
diameter of the inhibition zone (DIZ) [4]: <12 mm
diameter of the inhibition zone (DIZ) [5]: 24 mm
inhibition zone (IZ) [5]: 24 mm
diameter of the inhibition zone (DIZ) [6]: 17 mm
inhibition zone (IZ) [6]: 17 mm
diameter of the inhibition zone (DIZ) [7]: 17 mm
inhibition zone (IZ) [7]: 17 mm
diameter of the inhibition zone (DIZ) [8]: 39 mm
inhibition zone (IZ) [8]: >=26 mm
diameter of the inhibition zone (DIZ) [9]: 40 mm
inhibition zone (IZ) [9]: >=26 mm
diameter of the inhibition zone (DIZ) [3]: 12 mm
inhibition zone (IZ) [3]: 12 mm

CC(=O)OC[C@H]1O[C@H](OCC(=O)NCc2cn(Cc3ccccc3)nn2)[C@H](O)[C@@H](OC(C)=O)[C@H]1OC(C)=O
IC50 [1]: 879 µg/mL (≈ 1640 µM)
